Experimental data from ChEMBL document CHEMBL5653631, “A Potent and Selective ULK1 Inhibitor Suppresses Autophagy and Sensitizes Cancer Cells to Nutrient Stress” (iScience, 2018).

What was measured:
[1] = target: T1, SNF-related serine/threonine-protein kinase (Homo sapiens) (UniProt Q9NRH2); experiment: Inhibition of human recombinant SNRK at 40 nM related to control ULK1
T1 sequence (whole entry): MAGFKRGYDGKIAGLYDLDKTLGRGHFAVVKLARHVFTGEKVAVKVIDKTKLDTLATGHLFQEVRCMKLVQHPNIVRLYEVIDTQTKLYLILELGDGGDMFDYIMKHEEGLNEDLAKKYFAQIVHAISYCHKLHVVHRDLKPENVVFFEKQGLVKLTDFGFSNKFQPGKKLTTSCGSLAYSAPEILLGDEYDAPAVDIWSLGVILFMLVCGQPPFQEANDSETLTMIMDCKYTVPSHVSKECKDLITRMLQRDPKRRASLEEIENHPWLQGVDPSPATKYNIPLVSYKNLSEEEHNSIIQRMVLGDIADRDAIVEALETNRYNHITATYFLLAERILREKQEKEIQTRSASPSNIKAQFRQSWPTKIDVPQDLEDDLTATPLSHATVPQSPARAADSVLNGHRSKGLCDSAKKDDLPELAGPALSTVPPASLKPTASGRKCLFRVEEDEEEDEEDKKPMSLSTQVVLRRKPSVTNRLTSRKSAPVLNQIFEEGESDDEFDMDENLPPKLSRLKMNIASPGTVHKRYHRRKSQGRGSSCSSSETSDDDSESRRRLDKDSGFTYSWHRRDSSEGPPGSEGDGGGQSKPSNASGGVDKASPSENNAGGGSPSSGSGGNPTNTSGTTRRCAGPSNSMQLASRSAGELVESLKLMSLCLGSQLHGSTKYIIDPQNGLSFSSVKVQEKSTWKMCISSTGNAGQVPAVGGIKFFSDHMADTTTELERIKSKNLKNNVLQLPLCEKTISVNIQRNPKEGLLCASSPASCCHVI

[2] = target: T2, Activin receptor type-1B (Homo sapiens) (UniProt P36896); experiment: Inhibition of human recombinant ALK4 at 500 nM related to control ULK1
T2 sequence (whole entry): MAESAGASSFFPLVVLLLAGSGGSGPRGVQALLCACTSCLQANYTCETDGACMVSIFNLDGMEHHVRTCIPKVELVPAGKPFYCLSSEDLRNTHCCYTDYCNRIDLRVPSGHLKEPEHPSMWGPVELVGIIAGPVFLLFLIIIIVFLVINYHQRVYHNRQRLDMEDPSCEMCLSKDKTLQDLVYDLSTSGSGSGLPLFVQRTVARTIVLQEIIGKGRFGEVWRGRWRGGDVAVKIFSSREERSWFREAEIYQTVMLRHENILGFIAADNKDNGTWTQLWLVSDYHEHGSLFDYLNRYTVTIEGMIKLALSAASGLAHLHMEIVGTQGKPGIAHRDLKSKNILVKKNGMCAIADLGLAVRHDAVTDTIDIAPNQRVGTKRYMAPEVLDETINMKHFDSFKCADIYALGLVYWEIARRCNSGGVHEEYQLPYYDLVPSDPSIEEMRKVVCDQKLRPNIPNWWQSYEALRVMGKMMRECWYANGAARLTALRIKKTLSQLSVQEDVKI
In short: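 Panel of 327 recombinant human kinases, each assayed in vitro by radiometric activity assay in duplicate at a single inhibitor concentration per compound, chosen with reference to its ULK1 inhibition. Activity remaining was expressed as percent of vehicle control, and percent inhibition was calculated as 100 minus percent activity remaining.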

[3] = target: T3, Tyrosine-protein kinase Mer (Homo sapiens) (UniProt Q12866); experiment: Inhibition of human recombinant MER at 15 nM in presence of ATP by radiometric assay relative to control
T3 sequence (whole entry): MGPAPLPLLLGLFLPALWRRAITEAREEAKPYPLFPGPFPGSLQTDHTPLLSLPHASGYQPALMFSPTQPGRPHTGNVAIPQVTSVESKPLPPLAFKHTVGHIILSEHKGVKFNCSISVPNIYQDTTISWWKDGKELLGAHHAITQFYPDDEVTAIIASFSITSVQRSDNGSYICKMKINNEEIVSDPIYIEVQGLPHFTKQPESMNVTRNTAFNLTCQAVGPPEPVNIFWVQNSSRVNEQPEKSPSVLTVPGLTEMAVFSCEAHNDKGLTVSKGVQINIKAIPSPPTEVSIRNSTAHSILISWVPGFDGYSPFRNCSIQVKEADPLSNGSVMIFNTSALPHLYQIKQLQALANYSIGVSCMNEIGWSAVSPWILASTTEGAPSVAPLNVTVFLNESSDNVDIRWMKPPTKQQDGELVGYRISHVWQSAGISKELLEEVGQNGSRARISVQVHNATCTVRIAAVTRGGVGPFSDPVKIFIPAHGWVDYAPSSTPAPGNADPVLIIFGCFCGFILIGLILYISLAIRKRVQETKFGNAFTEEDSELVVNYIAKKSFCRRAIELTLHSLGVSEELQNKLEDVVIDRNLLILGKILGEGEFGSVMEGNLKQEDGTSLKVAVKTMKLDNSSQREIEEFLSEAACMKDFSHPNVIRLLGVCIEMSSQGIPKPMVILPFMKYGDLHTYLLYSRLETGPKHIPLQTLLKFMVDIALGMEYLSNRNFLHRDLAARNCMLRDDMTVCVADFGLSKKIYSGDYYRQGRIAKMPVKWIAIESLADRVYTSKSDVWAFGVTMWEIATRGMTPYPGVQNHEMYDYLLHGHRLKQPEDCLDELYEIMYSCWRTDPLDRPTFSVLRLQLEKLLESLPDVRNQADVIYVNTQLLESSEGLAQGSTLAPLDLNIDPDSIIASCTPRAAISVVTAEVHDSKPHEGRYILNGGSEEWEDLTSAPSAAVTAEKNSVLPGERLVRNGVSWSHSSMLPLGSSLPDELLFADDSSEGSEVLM

Question: `O=C(N[C@@H](C1CC1)C(F)(F)F)c1cc(-c2cnn3cc(-c4ccc(F)cc4)cnc23)cs1` was tested. Which fold change (FC) [1] did it give?
Answer: Its fold change (FC) is 0.

Question: Which fold change (FC) [2] does the source give for `CNC(=O)c1ccccc1Oc1nc(Nc2cc(OC)c(OC)c(OC)c2)ncc1Br` here?
Answer: Its fold change (FC) is 0.2.

Question: For `CC(C)[C@H](NC(=O)c1cc(-c2cnn3cc(-c4ccc(OCCN5CCCCC5)cc4)cnc23)cs1)C(F)(F)F`, which inhibition [3] is on record?
Answer: Its inhibition is 34%.
